Assay results taken from ChEMBL document CHEMBL3860103, “Antibacterial and Antibiofilm Activity of Cationic Small Molecules with Spatial Positioning of Hydrophobicity: An in Vitro and in Vivo Evaluation” (J Med Chem, 2016).
Calls of active or inactive are those of the source. No cut-off for these calls is given here.

Tests used:
Staphylococcus aureus [1] = test: (§1) Antibacterial activity against Staphylococcus aureus infected in BALB/c mouse model of superficial skin infection and biofilm formation assessed as reduction in bacterial load in skin at 40 mg/kg applied topically once daily for 4 days and measured 18 hrs after last dose; type: functional
Procedure, shortened: (§2)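 Female BALB/c mice (6–8 weeks, 18–22 g) made neutropenic with cyclophosphamide i.p. (150 mg/kg, then 100 mg/kg 3 days later), anesthetized, backs shaved, wounded and infected with MRSA ATCC 33591. After 24 h biofilm formation, 40 mg/kg applied topically to wound once daily for 4 days (n = 5/group; untreated control). Skin collected 18 h after last dose for CFU/g; portions formalin-fixed for SEM.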

Staphylococcus aureus [2] = test: Antibacterial activity against methicillin-resistant Staphylococcus aureus incubated for 24 hrs; type: functional
Procedure, shortened: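 MRSA (ATCC 33591) from a 6 h culture (~10^9 CFU/mL), diluted to ~10^5 CFU/mL in medium. Compounds in water, 2-fold serial dilutions, combined with the bacteria at 1:3 by volume and incubated 24 h at 37 °C. OD600 read. MIC is the lowest concentration whose OD matches the media-only control. Triplicate wells; experiments repeated at least twice.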

Staphylococcus aureus [3] = test: Induction of biofilm disruption in Staphylococcus aureus assessed as reduction in log bacterial burden at 32 ug/ml after 24 hrs by confocal laser-scanning microscopy; type: functional
Procedure, shortened: (§3)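 Established coverslip biofilms (S. aureus 24 h in nutrient medium + 1% glucose + 1% NaCl; E. coli 72 h in M9 + 0.5% glycerol + 0.02% casamino acid; 37 °C) washed, then exposed to 32 µg/mL for 24 h at 37 °C. Matrix dissolved with trypsin-EDTA, serially diluted, plated on nutrient agar; viability as log10 CFU/mL versus media-only control.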

Escherichia coli [4] = test: Induction of membrane permeabilization in Escherichia coli at 32 ug/ml after 0 to 20 mins by propidium iodide dye based assay; type: functional
Procedure, shortened: (§4)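 Membrane permeabilization of S. aureus or E. coli followed as increase in propidium iodide fluorescence after adding compounds at 32 µg/mL.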

[5] = Selectivity index, ratio of HC50 for induction of hemolysis in human RBC to MIC for Staphylococcus aureus
[6] = Toxicity in HEK293 cells assessed as induction of cell death at 32 ug/ml incubated for 24 hrs by calcein AM and propidium iodide dye based fluorescence microscopy; settings: human, hek293, 24 h
Procedure, shortened: (§5)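 HEK 293 cells seeded ~10^4 cells/well, treated with compounds for 24 h (16, 32 or 64 µg/mL); 0.1% Triton X positive, untreated negative control. Stained with calcein AM (2 µM) and PI (4.5 µM) 15 min at 37 °C, 5% CO2; imaged by fluorescence microscopy, 20X objective.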

Staphylococcus aureus [7] = test: as §1, with “dose by FEI field emission scanning electron microscopy relative to un-treated control” for “dose”; type: functional, organism-based; procedure, shortened: as §2
Staphylococcus aureus [8] = test: Antibacterial activity against Staphylococcus aureus incubated for 24 hrs; type: functional
Procedure, shortened: (§6)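 Broth microdilution: 6 h cultures diluted to ~10^5 CFU/mL in medium; compounds 2-fold serially diluted in water, mixed 1:3 with bacterial suspension. Incubated 24 h, 37 °C; OD600 read. MIC = concentration with OD similar to medium-only control. Triplicate wells, experiments repeated at least twice.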

Mus musculus [9] = test: Toxicity in topically dosed mouse assessed as induction of inflammation at 200 mg/kg by OECD425 guidelines based method; type: organism-based; settings: in vivo, topical_or_ocular
[10] = Toxicity in topically dosed mouse by OECD425 guidelines based method; type: organism-based; settings: in vivo, topical or ocular
Mus musculus [11] = test: Toxicity in topically dosed mouse assessed as induction of abnormal skin reaction at 200 mg/kg by OECD425 guidelines based method; type: organism-based; settings: in vivo, topical_or_ocular
[12] = Toxicity in HEK293 cells assessed as cell density level at 16 ug/ml incubated for 24 hrs by calcein AM and propidium iodide dye based fluorescence microscopy; settings: human, hek293, 24 h; procedure, shortened: as §5
Escherichia coli [13] = test: Induction of biofilm disruption in Escherichia coli assessed as mature biofilm thickness at 32 ug/ml after 24 hrs by SYTO 9 dye based confocal laser-scanning microscopy (reference value: 14 to 18 um); type: functional
Procedure, shortened: (§7)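 Biofilms grown on glass coverslips from ~10^5 CFU/mL: S. aureus in nutrient medium + 1% glucose + 1% NaCl, 24 h; E. coli in M9 + 0.5% glycerol + 0.02% casamino acid, 72 h; stationary, 37 °C. After PBS wash, treated 24 h at 37 °C with 32 µg/mL in the same medium; media-only control. Stained with SYTO 9 (5 µM), imaged by confocal microscopy.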

[14] = Selectivity index, ratio of HC50 for induction of hemolysis in human RBC to MIC for Escherichia coli
Staphylococcus aureus [15] = test: Induction of membrane permeabilization in Staphylococcus aureus at 32 ug/ml after 0 to 20 mins by propidium iodide dye based assay; type: functional; procedure, shortened: as §4
Escherichia coli [16] = test: Antibacterial activity against Escherichia coli incubated for 24 hrs; type: functional; procedure, shortened: as §6
Staphylococcus aureus [17] = test: Induction of biofilm disruption in Staphylococcus aureus after 24 hrs by confocal laser-scanning microscopy; type: functional; procedure, shortened: as §7
[18] = Induction of hemolysis in human RBC incubated for 1 hr; type: cell-based, Erythrocyte; settings: red blood cells
Procedure, shortened: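 Washed human RBCs from heparinized blood, 5 vol% in PBS, mixed 3:1 with serially diluted compounds; 1 h at 37 °C. Centrifuged; supernatant A540 read. Hemolysis % = (A−A0)/(Atotal−A0)×100, with water as 0% and 0.1 vol% Triton X-100 as full lysis.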

Escherichia coli [19] = test: Induction of biofilm disruption in Escherichia coli assessed as reduction in log bacterial burden at 32 ug/ml after 72 hrs by confocal laser-scanning microscopy; type: functional; settings: in the assay text read “after 24 hrs” for “after 72 hrs”; procedure, shortened: as §3
[20] = Induction of membrane hydration changes in Laurdan dye containing DPPG:DPPE (88:12) liposomes assessed as reduction in general polarization at 25 to 100 ug/ml by luminescence spectrometry; type: physicochemical
Procedure, shortened: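 Liposomes of 0.5 mM DPPG:DPPE (88:12) or 0.5 mM DPPC with Laurdan (lipid:dye 100:1), hydrated in PBS pH 7.4, 10 freeze–thaw cycles, sonicated 15 min at 70 °C. Compounds added in PBS (lipid:compound 7.4:1), tested at 25, 50, 100 µg/mL; emission at 440 and 490 nm (ex 350 nm), 37 °C. GP = (I440−I490)/(I440+I490).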

[21] = Toxicity in HEK293 cells assessed as induction of cell death at 64 ug/ml incubated for 24 hrs by calcein AM and propidium iodide dye based fluorescence microscopy; settings: human, hek293, 24 h; procedure, shortened: as §5
Staphylococcus aureus [22] = test: Induction of biofilm disruption in Staphylococcus aureus assessed as mature biofilm thickness at 32 ug/ml after 24 hrs by SYTO 9 dye based confocal laser-scanning microscopy (reference value: 14 to 18 um); type: functional; procedure, shortened: as §7
Escherichia coli [23] = test: Induction of membrane depolarization in Escherichia coli at 32 ug/ml after 0 to 20 mins by […] dye based assay; type: functional
Procedure, shortened: (§8)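 Membrane-potential dye DiSC3(5) taken up by S. aureus or E. coli; depolarization followed as rise in dye fluorescence after adding compounds at 32 µg/mL.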

Staphylococcus aureus [24] = test: as §1, with “dose relative to un-treated control” for “dose”; type: functional; parameters: scale not given: the % may be the effect or the level left; procedure, shortened: as §2
Staphylococcus aureus [25] = test: Induction of membrane depolarization in Staphylococcus aureus at 32 ug/ml after 0 to 20 mins by […] dye based assay; type: functional; procedure, shortened: as §8

Which results are given for `CCCCCCNC(=O)C[N+](C)(C)CCCCCCCCCCCC[N+](C)(C)CC(=O)NCCCCCC.[Br-].[Br-]`?
Activity (Staphylococcus aureus [1]): 5.3 log10CFU/g; MIC (Staphylococcus aureus [2]): 2 µg/mL; FC (Staphylococcus aureus [3]): 9.2; Activity (Escherichia coli [4]): Active; Selectivity Index [5]: 805; Activity [6]: Non-Toxic; Activity (Staphylococcus aureus [7]): Active; MIC (Staphylococcus aureus [8]): 1 µg/mL; Activity (Mus musculus [9]): Non-Toxic; LD50 [10]: > 200 mg/kg; Activity (Mus musculus [11]): Non-Toxic; Activity [12]: Non-Toxic; Activity (Escherichia coli [13]): 2 - 3 um; Selectivity Index [14]: 402; Activity (Staphylococcus aureus [15]): Active; MIC (Escherichia coli [16]): 2 µg/mL; MBEC (Staphylococcus aureus [17]): 31.2 to 62.5 µg/mL; HC50 at 1 h [18]: 805 µg/mL; FC (Escherichia coli [19]): 7.1; Activity [20]: Active; Activity [21]: Non-Toxic; Activity (Staphylococcus aureus [22]): 2 - 3 um; Activity (Escherichia coli [23]): Active; Activity (Staphylococcus aureus [24]): >99.999%; Activity (Staphylococcus aureus [25]): Active
